ChEMBL document CHEMBL1153440, “Hexosamine template. A platform for modulating gene expression and for sugar-based drug discovery” (2009)
Active and inactive are the calls of the source. The calls are words filed in the database; no cut-off is given here.

Key:
MDA-MB-231 [1] = assay: Increase in ID1 mRNA expression in human MDA-MB-231 cells after 3 days by qRT-PCR; format: functional, cell-based
MDA-MB-231 [2] = assay: Increase in TGF-beta1 mRNA expression in human MDA-MB-231 cells after 3 days by qRT-PCR; format: functional, cell-based
MDA-MB-231 [3] = assay: Increase in VEGFA mRNA expression in human MDA-MB-231 cells after 3 days by qRT-PCR; format: functional, cell-based
MDA-MB-231 [4] = assay: Increase in NQO1 mRNA expression in human MDA-MB-231 cells after 3 days by qRT-PCR; format: functional, cell-based
MDA-MB-231 [5] = assay: Growth inhibition of human MDA-MB-231 cells; format: functional, cell-based
MDA-MB-231 [6] = assay: Increase in sialic acid production in human MDA-MB-231 cells by periodate-resorcinal assay; format: functional, cell-based
MDA-MB-231 [7] = assay: Increase in EGR1 mRNA expression in human MDA-MB-231 cells at 75 uM after 3 days by qRT-PCR relative to control; format: functional
MDA-MB-231 [8] = assay: Growth inhibition of human MDA-MB-231 cells after 3 days; format: functional, cell-based
In short: (§1)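 Cells seeded in 6-well plates (MDA-MB-231 2.0–2.7×10^5, HCT-116 1.0×10^5 cells/well) with analog in ethanol (vehicle <0.5% v/v), grown 3 days at 37 °C, 5% CO2; cell numbers by Coulter particle counter, two 100 μl counts per sample.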

MDA-MB-231 [9] = assay: Increase in ID1 mRNA expression in human MDA-MB-231 cells at 75 uM after 3 days by qRT-PCR; format: functional, cell-based
HCT-116 [10] = assay: Growth inhibition of human HCT116 cells after 3 days; format: functional, cell-based; in short: as §1
MDA-MB-231 [11] = assay: Increase in NQO1 mRNA expression in human MDA-MB-231 cells at 75 uM after 3 days by qRT-PCR; format: functional, cell-based
HCT-116 [12] = assay: Decrease in EGR1 mRNA expression in human HCT116 cells after 3 days by qRT-PCR; format: functional, cell-based
MDA-MB-231 [13] = assay: Decrease in TP53 protein level in human MDA-MB-231 cells at 15 uM after 3 days by Western blotting; format: functional, cell-based
In short: (§2)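 Treated cells (3 days unless stated; HCT-116 also 24 h) washed in ice-cold PBS, lysed in RIPA with protease inhibitors; equal protein (5–20 μg, BCA) run on 4–15% Tris-HCl gel, transferred to nitrocellulose, blocked in 5% milk/TBST, primary antibody 2 h RT or overnight 4 °C, HRP secondary 1 h; chemiluminescence, densitometry. β-actin antibody also used. Two independent experiments.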

HCT-116 [14] = assay: Decrease in TP53 mRNA level in human HCT116 cells at >=15 uM after 3 days by qRT-PCR
MDA-MB-231 [15] = assay: Increase in VEGFA mRNA expression in human MDA-MB-231 cells at 75 uM after 3 days by qRT-PCR; format: functional, cell-based
MDA-MB-231 [16] = assay: Increase in TGF-beta1 mRNA expression in human MDA-MB-231 cells at 45 uM after 3 days by qRT-PCR; format: functional, cell-based
HCT-116 [17] = assay: Decrease in TP53 protein expression in human HCT116 cells assessed as protein levels at 20 uM after 3 days by Western blotting; format: functional; set-up: scale not given: the % may be the effect or the level left; in short: as §2
HCT-116 [18] = assay: Increase in EGR1 protein expression in human HCT116 cells after 3 days by Western blotting; format: functional, cell-based; in short: as §2
MDA-MB-231 [19] = assay: Increase in NQO1 mRNA expression in human MDA-MB-231 cells at 45 uM after 3 days by qRT-PCR; format: functional, cell-based
MDA-MB-231 [20] = assay: Increase in EGR1 mRNA expression in human MDA-MB-231 cells at 60 uM after 3 days by qRT-PCR relative to control; format: functional
HCT-116 [21] = assay: Increase in HPSE protein level in human HCT116 cells at 25 uM after 3 days by Western blotting; format: functional; in short: as §2
MDA-MB-231 [22] = assay: Suppression of TP53 mRNA expression in human MDA-MB-231 cells at 60 uM after 3 days by qRT-PCR; format: functional, cell-based
HCT-116 [23] = assay: Suppression of TP53 protein expression in human HCT116 cells at 25 uM after 3 days by Western blotting; format: functional, cell-based; in short: as §2
MDA-MB-231 [24] = assay: Increase in VEGFA mRNA expression in human MDA-MB-231 cells at 45 uM after 3 days by qRT-PCR; format: functional, cell-based
MDA-MB-231 [25] = assay: Decrease in EGR1 protein expression in human MDA-MB-231 cells at >45 uM after 3 days by Western blotting relative to control; format: functional; in short: as §2
HCT-116 [26] = assay: Increase in EGR1 mRNA expression in human HCT116 cells after 24 hrs by qRT-PCR; format: functional, cell-based
MDA-MB-231 [27] = assay: Increase in ID1 mRNA expression in human MDA-MB-231 cells at 45 uM after 3 days by qRT-PCR; format: functional, cell-based
MDA-MB-231 [28] = assay: Increase in NQO1 mRNA expression in human MDA-MB-231 cells at 60 uM after 3 days by qRT-PCR; format: functional, cell-based
MDA-MB-231 [29] = assay: Increase in TGF-beta1 mRNA expression in human MDA-MB-231 cells at 75 uM after 3 days by qRT-PCR; format: functional, cell-based
HCT-116 [30] = assay: Increase in HPSE protein level in human HCT116 cells at 20 uM after 3 days by Western blotting; format: functional; in short: as §2
MDA-MB-231 [31] = assay: Increase in ID1 mRNA expression in human MDA-MB-231 cells at 60 uM after 3 days by qRT-PCR; format: functional, cell-based
HCT-116 [32] = assay: Decrease in TP53 protein expression in human HCT116 cells assessed as protein levels at 25 uM after 3 days by Western blotting; format: functional; set-up: scale not given: the % may be the effect or the level left; in short: as §2
HCT-116 [33] = assay: Suppression of TP53 protein expression in human HCT116 cells at 20 uM after 3 days by Western blotting; format: functional, cell-based; in short: as §2
MDA-MB-231 [34] = assay: Increase in TGF-beta1 mRNA expression in human MDA-MB-231 cells at 60 uM after 3 days by qRT-PCR; format: functional, cell-based
MDA-MB-231 [35] = assay: Increase in VEGFA mRNA expression in human MDA-MB-231 cells at 60 uM after 3 days by qRT-PCR; format: functional, cell-based
MDA-MB-231 [36] = assay: Increase in EGR1 mRNA expression in human MDA-MB-231 cells at 45 uM after 3 days by qRT-PCR relative to control; format: functional
MDA-MB-231 [37] = assay: Suppression of TP53 mRNA expression in human MDA-MB-231 cells at 75 uM after 3 days by qRT-PCR; format: functional, cell-based
HCT-116 [38] = assay: Decrease in EGR1 protein expression in human HCT116 cells after 24 hrs by Western blotting; format: functional, cell-based; in short: as §2
MDA-MB-231 [39] = assay: Suppression of MUC1 mRNA expression in human MDA-MB-231 cells by qRT-PCR; format: functional, cell-based

With `CCCC(=O)OC1O[C@H](CO)[C@@H](OC(=O)CCC)[C@H](OC(=O)CCC)[C@@H]1NC(C)=O` (some centres undefined) the Activity (MDA-MB-231 [1]) was “inactive”, the Activity (MDA-MB-231 [2]) was “inactive” and the Activity (MDA-MB-231 [3]) was “inactive”. The Activity (MDA-MB-231 [4]) was “inactive”.

`CCCC(=O)OC1O[C@H](COC(C)=O)[C@@H](OC(C)=O)[C@H](OC(C)=O)[C@@H]1NC(C)=O` (some centres undefined) was tested, and the Activity (MDA-MB-231 [5]) was “Active” and the Activity (MDA-MB-231 [6]) was “Active”.

`CCCC(=O)OC[C@H]1OC(O)[C@@H](NC(C)=O)[C@@H](OC(=O)CCC)[C@@H]1OC(=O)CCC` (some centres undefined) was tested, and the “fold change (FC)” value (MDA-MB-231 [7]) was 25, the Activity (MDA-MB-231 [8]) was “Active” and the Activity (MDA-MB-231 [9]) was “inactive”. The Activity (HCT-116 [10]) was “Active”, the Activity (MDA-MB-231 [11]) was “inactive” and the Activity (HCT-116 [12]) was “Active”. For the same molecule, the Activity (MDA-MB-231 [13]) was “Active”, the Activity (HCT-116 [14]) was “Active” and the Activity (MDA-MB-231 [15]) was “inactive”. For the same molecule, the Activity (MDA-MB-231 [16]) was “Active”, the Activity (HCT-116 [17]) was “<=5%” and the Activity (HCT-116 [18]) was “Active”. For the same molecule, the Activity (MDA-MB-231 [19]) was “Active”, the “fold change (FC)” value (MDA-MB-231 [20]) was 25 and the “fold change (FC)” value (HCT-116 [21]) was “>=50”. The Activity (MDA-MB-231 [22]) was “Active”, the Activity (HCT-116 [23]) was “Active” and the Activity (MDA-MB-231 [24]) was “Active”. For the same molecule, the “fold change (FC)” value (MDA-MB-231 [25]) was 2, the Activity (HCT-116 [26]) was “Active” and the Activity (MDA-MB-231 [27]) was “Active”. For the same molecule, the Activity (MDA-MB-231 [28]) was “Active”, the Activity (MDA-MB-231 [29]) was “inactive” and the “fold change (FC)” value (HCT-116 [30]) was “>=50”. For the same molecule, the Activity (MDA-MB-231 [31]) was “Active”, the Activity (HCT-116 [32]) was “<=5%” and the Activity (HCT-116 [33]) was “Active”. For the same molecule, the Activity (MDA-MB-231 [34]) was “Active”, the Activity (MDA-MB-231 [35]) was “Active” and the “fold change (FC)” value (MDA-MB-231 [36]) was 2. The Activity (MDA-MB-231 [37]) was “Active” and the Activity (HCT-116 [38]) was “Active”.

With `CCCC(=O)OC[C@H]1OC(OC(=O)CCC)[C@@H](NC(C)=O)[C@@H](OC(=O)CCC)[C@@H]1OC(=O)CCC` (some centres undefined) the Activity (MDA-MB-231 [6]) was “Active”.

`CC(=O)N[C@@H]1C(OC(C)=O)O[C@H](COC(C)=O)[C@@H](OC(C)=O)[C@@H]1OC(C)=O` (some centres undefined) was tested, and the Activity (MDA-MB-231 [39]) was “Active” and the Activity (MDA-MB-231 [6]) was “Active”.

In the case of `CCCC(=O)OC[C@H]1OC(OC(C)=O)[C@@H](NC(C)=O)[C@@H](OC(C)=O)[C@@H]1OC(C)=O` (some centres undefined), the Activity (MDA-MB-231 [39]) is reported as “Active”, the Activity (MDA-MB-231 [5]) is reported as “Active” and the Activity (MDA-MB-231 [6]) is reported as “Active”.
